Values after ≈ are worked out from the molar mass of the structure shown. Active and inactive are the calls of the source.

MIC, inhibition and MBC data for four compounds are collected here from ChEMBL document CHEMBL1156074, “Diazo transfer-click reaction route to new, lipophilic teicoplanin and ristocetin aglycon derivatives with high antibacterial and anti-influenza virus activity: an aggregation and receptor binding study” (J Med Chem, 2009).

Test [1] has as its system Enterococcus faecalis. The test can be described thus: Antibacterial activity against vancomycin-resistant and teicoplanin-sensitive Enterococcus faecalis ATCC 51299 harboring vanB gene after 18 hrs by broth microdilution method. The settings on record: ATCC 51299, 18 h. It is filed as functional.
Test [2] has as its system H3N2 subtype. The test can be described thus: Antiviral activity against Influenza A virus (A/Hong Kong/7/87(H3N2)) assessed as inhibition of virus-induced cytopathic effect at highest concentration by cell-based assay. The settings on record: A/Hong Kong/7/1987(H3N2). It is filed as functional, organism-based. In outline: (§1)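 Virus-induced cytopathic effect is scored visually in infected cell cultures. EC50 is defined as the compound concentration producing 50% inhibition of the CPE. A compound is recorded as not active when there is no inhibition at the highest concentration tested or at a subtoxic concentration.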
(In general: Cytopathic effects are the visible damage that an infection or toxin causes in cultured cells.)

In test [3] the test system is Staphylococcus epidermidis. As to the kind of experiment: Bactericidal activity against biofilm of Staphylococcus epidermidis ATCC 35984 after overnight incubation. The settings on record: RP62A. It is filed as functional.
Test [4] has as its system Staphylococcus aureus. The test can be described thus: Antibacterial activity against methicillin-sensitive Staphylococcus aureus ATCC 29213 after 18 hrs by broth microdilution method. It is filed as functional. Particulars: ATCC 29213, 18 h.
For test [5], the system named is Enterococcus faecalis. As to the kind of experiment: Bactericidal activity against vancomycin-resistant and teicoplanin-sensitive Enterococcus faecalis ATCC 51299 harboring vanB gene after overnight incubation. Type of test: functional.
The test system of test [6] is Staphylococcus aureus. As to the kind of experiment: Bactericidal activity against methicillin-sensitive Staphylococcus aureus ATCC 33591 after overnight incubation. Type of test: functional.
Test [7] deals with Influenza B virus. As to the kind of experiment: Antiviral activity against Influenza B virus (B/Hong Kong/5/72) assessed as inhibition of virus-induced cytopathic effect at highest concentration by cell-based assay. It is filed as functional. The settings on record: B/Hong Kong/05/1972. The method in brief:
as §1

Test [8] relates to Enterococcus faecalis. The test can be described thus: Antibacterial activity against vancomycin and teicoplanin-sensitive Enterococcus faecalis ATCC 29212 after 18 hrs by broth microdilution method. Type of test: functional. Particulars: ATCC 29212, 18 h. A general note: Broth dilution looks for growth in wells or tubes with falling amounts of substance.
The subject of test [9] is Influenza B virus. The test can be described thus: Antiviral activity against Influenza B virus (B/Hong Kong/5/72) assessed as cell viability at subtoxic concentration by cell-based MTS assay. Type of test: functional. The settings on record: B/Hong Kong/05/1972. In general terms: Tetrazolium assays rely on reduction of a dye to a coloured formazan, in cell work by metabolically active cells.

Test [10] concerns Influenza A virus. As to the kind of experiment: Antiviral activity against Influenza A virus (A/Puerto Rico/8/34(H1N1)) assessed as cell viability at subtoxic concentration by cell-based MTS assay. It is filed as functional, organism-based. The settings on record: A/Puerto Rico/8/1934(H1N1).
For test [11], the system named is Bacillus subtilis. As to the kind of experiment: Bactericidal activity against Bacillus subtilis ATCC 6633 after overnight incubation. It is filed as functional.
The subject of test [12] is Staphylococcus aureus. The test can be described thus: Antibacterial activity against methicillin-sensitive Staphylococcus aureus ATCC 33591 after 18 hrs by broth microdilution method. Type of test: functional. Particulars: ATCC 33591, 18 h.
Test [13] relates to Staphylococcus aureus. As to the kind of experiment: Bactericidal activity against methicillin-sensitive Staphylococcus aureus ATCC 29213 after overnight incubation. It is filed as functional.
Test [14] relates to Staphylococcus epidermidis. As to the kind of experiment: Bactericidal activity against Staphylococcus epidermidis after overnight incubation. Type of test: functional.
Test [15] deals with Bacillus subtilis. The test can be described thus: Antibacterial activity against Bacillus subtilis ATCC 6633 after 18 hrs by broth microdilution method. It is filed as functional. The settings on record: ATCC 6633, 18 h.
Test [16] has as its system H3N2 subtype. The test can be described thus: Antiviral activity against Influenza A virus (A/Hong Kong/7/87(H3N2)) assessed as cell viability at subtoxic concentration by cell-based MTS assay. The settings on record: A/Hong Kong/7/1987(H3N2). Type of test: functional, organism-based.
Test [17] concerns Enterococcus faecalis. As to the kind of experiment: Bactericidal activity against vancomycin and teicoplanin-sensitive Enterococcus faecalis ATCC 29212 after overnight incubation. It is filed as functional.
In test [18] the test system is Staphylococcus epidermidis. As to the kind of experiment: Antibacterial activity against Staphylococcus epidermidis after 18 hrs by broth microdilution method. It is filed as functional.
In test [19] the test system is Staphylococcus epidermidis. As to the kind of experiment: Antibacterial activity against biofilm of Staphylococcus epidermidis ATCC 35984 after 18 hrs by broth microdilution method. The settings on record: RP62A. Type of test: functional.
Test [20] has as its system Enterococcus faecalis. The test can be described thus: Antibacterial activity against vancomycin and teicoplanin-resistant Enterococcus faecalis 15376 harboring vanA gene after 18 hrs by broth microdilution method. It is filed as functional. Particulars: Enterococcus faecalis, 15376, 18 h.
Test [21] deals with Influenza A virus. The test can be described thus: Antiviral activity against Influenza A virus (A/Puerto Rico/8/34(H1N1)) assessed as inhibition of virus-induced cytopathic effect at highest concentration by cell-based assay. Type of test: functional, organism-based. The settings on record: A/Puerto Rico/8/1934(H1N1). In outline: as §1
Test [22] relates to Enterococcus faecalis. The test can be described thus: Bactericidal activity against vancomycin and teicoplanin-resistant Enterococcus faecalis 15376 harboring vanA gene after overnight incubation. It is filed as functional.

For the compound `CC(=O)N[C@H]1[C@H](O[C@@H]2c3ccc(c(Cl)c3)Oc3cc4cc(c3O)Oc3ccc(cc3Cl)C[C@H]3NC(=O)[C@H](N=[N+]=[N-])c5ccc(O)c(c5)Oc5cc(O)cc(c5)[C@H](NC3=O)C(=O)N[C@H]4C(=O)N[C@H]3C(=O)N[C@@H]2C(=O)N[C@@H](C(=O)O)c2cc(O)cc(O)c2-c2cc3ccc2O)O[C@H](CO)[C@@H](O)[C@@H]1O`, the MIC in test [1] amounted to 64 µg/mL (≈ 44.8 µM); in test [4] it was 8 µg/mL (≈ 5.6 µM); in [8], 32 µg/mL (≈ 22.4 µM); in test [12], 4 µg/mL (≈ 2.8 µM); in test [15], 64 µg/mL (≈ 44.8 µM); in test [18], 4 µg/mL (≈ 2.8 µM). Besides, the MIC was 16 µg/mL (≈ 11.2 µM) in test [19] and over 256 µg/mL in test [20]. Besides, the inhibition entry in test [2], in test [7], in test [9], in test [10], in test [16] and in [21] was “inactive” in each case. Further, the MBC in test [3] was 16 µg/mL (≈ 11.2 µM); in test [5] it was 32 µg/mL (≈ 22.4 µM); in test [6], 2 µg/mL (≈ 1.4 µM); in test [11] it was 32 µg/mL (≈ 22.4 µM); in test [13] it was 8 µg/mL (≈ 5.6 µM); in test [14] it was 4 µg/mL (≈ 2.8 µM). The compound further displayed an MBC in test [17] of 32 µg/mL (≈ 22.4 µM).
`COC(=O)[C@H]1NC(=O)[C@H]2NC(=O)[C@H](NC(=O)[C@@H]3NC(=O)[C@H]4NC(=O)[C@H](NC(=O)[C@H](N=[N+]=[N-])c5ccc(O)c(c5)Oc5cc4cc(O)c5C)[C@H](O)c4ccc(cc4)Oc4cc3cc(c4O)Oc3ccc(cc3)[C@H]2O)c2ccc(O)c(c2)-c2c(O)cc(O)cc21`: the MIC in test [1] came out at 128 µg/mL (≈ 107 µM); in test [4], 2 µg/mL (≈ 1.67 µM); in test [8] it was 16 µg/mL (≈ 13.3 µM); in test [12] it was 2 µg/mL (≈ 1.67 µM); in test [15], 4 µg/mL (≈ 3.33 µM); in test [18] it was 16 µg/mL (≈ 13.3 µM). Moreover, the MIC in test [19] was 16 µg/mL (≈ 13.3 µM); in test [20], over 256 µg/mL. The MBC stood at 8 µg/mL (≈ 6.67 µM) in test [3]; 64 µg/mL (≈ 53.3 µM) in test [5]; 1 µg/mL (≈ 0.833 µM) in test [6]; 1 µg/mL (≈ 0.833 µM) in test [11]; 2 µg/mL (≈ 1.67 µM) in test [13]; 16 µg/mL (≈ 13.3 µM) in test [14]. In addition, in test [17], the MBC worked out at 8 µg/mL (≈ 6.67 µM).
For `CC(=O)N[C@H]1[C@H](O[C@@H]2c3ccc(c(Cl)c3)Oc3cc4cc(c3O)Oc3ccc(cc3Cl)C[C@H]3NC(=O)[C@H](n5cc(COc6ccc(-c7ccccc7)cc6)nn5)c5ccc(O)c(c5)Oc5cc(O)cc(c5)[C@H](NC3=O)C(=O)N[C@H]4C(=O)N[C@H]3C(=O)N[C@@H]2C(=O)N[C@@H](C(=O)O)c2cc(O)cc(O)c2-c2cc3ccc2O)O[C@H](CO)[C@@H](O)[C@@H]1O`, the MIC in test [1], in test [4], in test [8], in [12], in test [15] and in [18] was 0.5 µg/mL (≈ 0.306 µM) each time. The MIC in [19] and in test [20] was 0.5 µg/mL (≈ 0.306 µM) in each case. The MBC in test [5], in test [6], in test [11], in test [13], in test [17] and in [22] was 0.25 µg/mL (≈ 0.153 µM) throughout.
For `COC(=O)[C@@H]1NC(=O)[C@H]2NC(=O)[C@H](NC(=O)[C@@H]3NC(=O)[C@H]4NC(=O)[C@H](NC(=O)[C@H](n5cc(COc6ccc(-c7ccccc7)cc6)nn5)c5ccc(O)c(c5)Oc5cc4cc(O)c5C)[C@H](O)c4ccc(cc4)Oc4cc3cc(c4O)Oc3ccc(cc3)[C@H]2O)c2ccc(O)c(c2)-c2c(O)cc(O)cc21`, the MIC in test [1], in test [4], in test [8], in [12], in test [15] and in test [18] was over 256 µg/mL in each case. Besides, the MIC in test [19] and in test [20] was over 256 µg/mL each time. Besides, the inhibition result in [2], in test [7], in test [9], in [10], in test [16] and in test [21] was “inactive” each time.
